Measurements from ChEMBL document CHEMBL1137333, “Synthesis, radiosynthesis, and biological evaluation of carbon-11 labeled 2beta-carbomethoxy-3beta-(3'-((Z)-2-haloethenyl)phenyl)nortropanes: candidate radioligands for in vivo imaging of the serotonin transporter with positron emission tomography” (J Med Chem, 2006).

Legend:
Cynomolgus monkey [1] = assay: Uptake in anesthetized cynomolgus monkey medulla after 65.0 mins; format: ADME, organism-based, Medulla of organ; details: in vivo
Procedure, shortened: (§1)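 Baseline microPET scan (P4 scanner) of anesthetized cynomolgus monkeys after injection of the carbon-11 labelled nortropane tracer. Two baseline studies were run per tracer. Radioactivity was followed over time in regional brain time-activity curves.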

Cynomolgus monkey [2] = assay: Uptake in anesthetized cynomolgus monkey cerebellum after 35.0 mins; format: ADME, organism-based, Macaca mulatta; details: rhesus monkey, in vivo
Procedure, shortened: (§2)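 Baseline microPET (Concorde P4) regional brain time-activity curves in anesthetized cynomolgus monkey following injection of the [11C]-labelled tracer, with radioactivity followed over the scan.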

Cynomolgus monkey [3] = assay: Uptake in anesthetized cynomolgus monkey medulla after 75.0 mins; format: ADME, organism-based, Medulla of organ; details: in vivo, 1.25 h; procedure, shortened: as §1
Cynomolgus monkey [4] = assay: Uptake in anesthetized cynomolgus monkey putamen after 75.0 mins; format: ADME, organism-based; details: in vivo, 1.25 h
Procedure, shortened: (§3)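 Baseline microPET (Concorde P4) scan in anesthetized cynomolgus monkeys after injection of the carbon-11 labeled tracer, with no chase drug. Regional brain time-activity curves were followed over the scan. Tracer radiochemical purity and specific activity were determined by analytical HPLC at the time of injection.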

Cynomolgus monkey [5] = assay: Uptake in anesthetized cynomolgus monkey midbrain after 105.0 mins; format: ADME, organism-based; details: in vivo, 1.75 h; procedure, shortened: as §1
Cynomolgus monkey [6] = assay: Uptake in anesthetized cynomolgus monkey occipital after 15.5 mins; format: ADME, organism-based, Macaca mulatta, Occipital cortex; details: rhesus monkey, in vivo; procedure, shortened: as §1
Cynomolgus monkey [7] = assay: Uptake in anesthetized cynomolgus monkey medulla after 15.5 mins; format: ADME, organism-based, Medulla of organ; details: in vivo; procedure, shortened: as §1
Cynomolgus monkey [8] = assay: Uptake in anesthetized cynomolgus monkey pons after 27.5 mins; format: ADME, organism-based; details: in vivo; procedure, shortened: as §3
Cynomolgus monkey [9] = assay: Uptake in anesthetized cynomolgus monkey caudate after 115.0 mins; format: ADME, organism-based, Caudate nucleus; details: in vivo; procedure, shortened: as §2
Cynomolgus monkey [10] = assay: Uptake in anesthetized cynomolgus monkey frontal after 4.5 mins; format: ADME, organism-based, Frontal cortex; details: in vivo, 0.075 h; procedure, shortened: as §1
Cynomolgus monkey [11] = assay: Uptake in anesthetized cynomolgus monkey putamen after 3.5 mins; format: ADME, organism-based; details: in vivo; procedure, shortened: as §3
Cynomolgus monkey [12] = assay: Uptake in anesthetized cynomolgus monkey caudate after 75.0 mins; format: ADME, organism-based, Caudate nucleus; details: in vivo, 1.25 h; procedure, shortened: as §2
Cynomolgus monkey [13] = assay: Uptake in anesthetized cynomolgus monkey putamen after 115.0 mins; format: ADME, organism-based; details: in vivo; procedure, shortened: as §3
Cynomolgus monkey [14] = assay: Uptake in anesthetized cynomolgus monkey frontal after 9.5 mins; format: ADME, organism-based, Frontal cortex; details: in vivo; procedure, shortened: as §1
Cynomolgus monkey [15] = assay: Ratio of uptake in caudate to cerebellum of anesthetized cynomolgus monkey after 105 mins; format: ADME, organism-based; details: in vivo, 1.75 h
Procedure, shortened: (§4)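 Baseline microPET (Concorde P4) in anesthetized cynomolgus monkey after injection of the [11C]-labelled tracer. Regional time-activity curves were taken, and each region's uptake was divided by cerebellum uptake (low-SERT reference) at 65, 85 and 105 min postinjection.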

Cynomolgus monkey [16] = assay: Uptake in anesthetized cynomolgus monkey occipital after 12.5 mins; format: ADME, organism-based, Macaca mulatta, Occipital cortex; details: rhesus monkey, in vivo; procedure, shortened: as §1
Cynomolgus monkey [17] = assay: Uptake in anesthetized cynomolgus monkey cerebellum after 45.0 mins; format: ADME, organism-based; details: in vivo, 0.75 h; procedure, shortened: as §2
Cynomolgus monkey [18] = assay: Ratio of uptake in caudate to cerebellum of anesthetized cynomolgus monkey after 85 mins; format: ADME, organism-based; details: in vivo; procedure, shortened: as §4
Cynomolgus monkey [19] = assay: Uptake in anesthetized cynomolgus monkey cerebellum after 2.5 mins; format: ADME, organism-based, Macaca mulatta; details: rhesus monkey, in vivo; procedure, shortened: as §2
Cynomolgus monkey [20] = assay: Ratio of uptake in pons to cerebellum of anesthetized cynomolgus monkey after 105 mins; format: ADME, organism-based; details: in vivo, 1.75 h; procedure, shortened: as §4
Cynomolgus monkey [21] = assay: Ratio of uptake in occipital to cerebellum of anesthetized cynomolgus monkey after 105 mins; format: ADME, organism-based; details: in vivo, 1.75 h; procedure, shortened: as §4
Cynomolgus monkey [22] = assay: Uptake in anesthetized cynomolgus monkey occipital after 65.0 mins; format: ADME, organism-based, Macaca mulatta, Occipital cortex; details: rhesus monkey, in vivo; procedure, shortened: as §1
Cynomolgus monkey [23] = assay: Uptake in anesthetized cynomolgus monkey occipital after 2.5 mins; format: ADME, organism-based, Macaca mulatta, Occipital cortex; details: rhesus monkey, in vivo; procedure, shortened: as §1
Cynomolgus monkey [24] = assay: Uptake in anesthetized cynomolgus monkey thalamus after 105.0 mins; format: ADME, organism-based; details: in vivo, 1.75 h; procedure, shortened: as §3
Cynomolgus monkey [25] = assay: Ratio of uptake in putamen to cerebellum of anesthetized cynomolgus monkey after 85 mins; format: ADME, organism-based; details: in vivo; procedure, shortened: as §4
Cynomolgus monkey [26] = assay: Uptake in anesthetized cynomolgus monkey thalamus after 65.0 mins; format: ADME, organism-based; details: in vivo; procedure, shortened: as §3
Cynomolgus monkey [27] = assay: Uptake in anesthetized cynomolgus monkey frontal after 0.5 mins; format: ADME, organism-based, Frontal cortex; details: in vivo; procedure, shortened: as §2
Cynomolgus monkey [28] = assay: Uptake in anesthetized cynomolgus monkey thalamus after 18.5 mins; format: ADME, organism-based; details: in vivo; procedure, shortened: as §3
Cynomolgus monkey [29] = assay: Ratio of uptake in occipital to cerebellum of anesthetized cynomolgus monkey after 85 mins; format: ADME, organism-based; details: in vivo; procedure, shortened: as §4
Cynomolgus monkey [30] = assay: Ratio of uptake in pons to cerebellum of anesthetized cynomolgus monkey after 65 mins; format: ADME, organism-based; details: in vivo; procedure, shortened: as §4
Cynomolgus monkey [31] = assay: Uptake in anesthetized cynomolgus monkey frontal after 45.0 mins; format: ADME, organism-based, Frontal cortex; details: in vivo, 0.75 h; procedure, shortened: as §1
Cynomolgus monkey [32] = assay: Uptake in anesthetized cynomolgus monkey thalamus after 9.5 mins; format: ADME, organism-based; details: in vivo; procedure, shortened: as §3
Cynomolgus monkey [33] = assay: Uptake in anesthetized cynomolgus monkey frontal after 75.0 mins; format: ADME, organism-based, Frontal cortex; details: in vivo, 1.25 h; procedure, shortened: as §1
Cynomolgus monkey [34] = assay: Uptake in anesthetized cynomolgus monkey medulla after 27.5 mins; format: ADME, organism-based, Medulla of organ; details: in vivo; procedure, shortened: as §1

## [11CH3]OC(=O)[C@@H]1C2CCC(C[C@@H]1c1cccc(/C=C/Br)c1)N2 (some centres undefined)
Cynomolgus monkey [1]
  Drug uptake: 7.11
Cynomolgus monkey [2]
  Drug uptake: 5.92
Cynomolgus monkey [3]
  Drug uptake: 7.18
Cynomolgus monkey [4]
  Drug uptake: 7.45
Cynomolgus monkey [5]
  Drug uptake: 7.72
Cynomolgus monkey [6]
  Drug uptake: 4.55
Cynomolgus monkey [7]
  Drug uptake: 6.52
Cynomolgus monkey [8]
  Drug uptake: 6.51
Cynomolgus monkey [9]
  Drug uptake: 6.42
Cynomolgus monkey [10]
  Drug uptake: 1.57
Cynomolgus monkey [11]
  Drug uptake: 1.96
Cynomolgus monkey [12]
  Drug uptake: 6.61
Cynomolgus monkey [13]
  Drug uptake: 7.1
Cynomolgus monkey [14]
  Drug uptake: 2.85
Cynomolgus monkey [15]
  Ratio: 1.7
Cynomolgus monkey [16]
  Drug uptake: 4.08
Cynomolgus monkey [17]
  Drug uptake: 5.58
Cynomolgus monkey [18]
  Ratio: 1.5
Cynomolgus monkey [19]
  Drug uptake: 1.1
Cynomolgus monkey [20]
  Ratio: 1.8
Cynomolgus monkey [21]
  Ratio: 0.9
Cynomolgus monkey [22]
  Drug uptake: 5.14
Cynomolgus monkey [23]
  Drug uptake: 0.65
Cynomolgus monkey [24]
  Drug uptake: 6.47
Cynomolgus monkey [25]
  Ratio: 1.6
Cynomolgus monkey [26]
  Drug uptake: 6.39
Cynomolgus monkey [27]
  Drug uptake: 0.01
Cynomolgus monkey [28]
  Drug uptake: 5.21
Cynomolgus monkey [29]
  Ratio: 0.9
Cynomolgus monkey [30]
  Ratio: 1.5
Cynomolgus monkey [31]
  Drug uptake: 3.76
Cynomolgus monkey [32]
  Drug uptake: 4.3
Cynomolgus monkey [33]
  Drug uptake: 3.78
Cynomolgus monkey [34]
  Drug uptake: 7.08
